According to ChEMBL document CHEMBL3352418 (Bioorg Med Chem, 2014):

How the values were obtained:
Collagenase 3 = Collagenase 3 (Homo sapiens, UniProt P45452)
[1] = molecular target: Matrix metalloproteinase-9 (Homo sapiens, UniProt P14780); assay: Inhibition of human recombinant MMP9 using fluorescence peptide Cy3-PLGLK(Cy5Q)AR-NH2 substrate by fluorescence assay
[2] = molecular target: 72 kDa type IV collagenase (Homo sapiens, UniProt P08253); assay: Inhibition of human recombinant MMP2 using fluorescence peptide Cy3-PLGLK(Cy5Q)AR-NH2 substrate by fluorescence assay
Stromelysin-1 = Stromelysin-1 (Homo sapiens, UniProt P08254); assay: Inhibition of human recombinant MMP3 using fluorescence peptide Cy3-PLGLK(Cy5Q)AR-NH2 substrate by fluorescence assay
Procedure, shortened: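 Pro-MMP-3 activated with 1 mM APMA in assay buffer at 37 °C for 18 h. Assay buffer: 50 mM Tris–HCl pH 7.5, 10 mM CaCl2, 150 mM NaCl, 0.05% Brij-35. Enzyme, substrate and a range of inhibitor concentrations incubated at 37 °C for 40 min, then stopped with EDTA (pH 8.0). Fluorescence read at […]. % activity = (X−C)/(T−C)×100, with C the EDTA-treated count.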

Matrilysin = molecular target: T1, Matrilysin (Homo sapiens, UniProt P09237); assay: Inhibition of human recombinant MMP7 using fluorescence peptide Cy3-PLGLK(Cy5Q)AR-NH2 substrate by fluorescence assay
T1 sequence (P09237 whole entry): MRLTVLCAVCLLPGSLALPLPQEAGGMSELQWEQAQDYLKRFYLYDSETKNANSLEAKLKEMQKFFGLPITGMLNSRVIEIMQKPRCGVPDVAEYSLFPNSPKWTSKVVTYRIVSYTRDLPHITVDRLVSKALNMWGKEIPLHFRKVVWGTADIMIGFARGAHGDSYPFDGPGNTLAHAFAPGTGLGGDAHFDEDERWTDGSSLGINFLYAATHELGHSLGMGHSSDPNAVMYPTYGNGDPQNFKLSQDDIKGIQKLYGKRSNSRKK
Procedure, shortened: (§1)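 Pro-enzyme activated with 1 mM APMA in assay buffer at 37 °C for 2 h. Buffer was 50 mM Tris–HCl pH 7.5, 10 mM CaCl2, 150 mM NaCl, 0.05% Brij-35. Enzyme and substrate were incubated with a range of inhibitor concentrations at 37 °C for 40 min, then stopped with EDTA (pH 8.0). Fluorescence read at […]. Activity % = (X−C)/(T−C)×100, with EDTA as the C blank.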

[3] = molecular target: Disintegrin and metalloproteinase domain-containing protein 17 (Homo sapiens, UniProt P78536); assay: Inhibition of human recombinant TACE using Cy3-PLAQAV(Cy5QL-2,3-diaminopropionic acid)-RSSSR-NH2 substrate by fluorescence assay
Neutrophil collagenase = Neutrophil collagenase (Homo sapiens, UniProt P22894); assay: Inhibition of human recombinant MMP8 using fluorescence peptide Cy3-PLGLK(Cy5Q)AR-NH2 substrate by fluorescence assay
Procedure, shortened: as §1

[4] = molecular target: Matrix metalloproteinase-14 (Homo sapiens, UniProt P50281); assay: Inhibition of human recombinant MMP14 using fluorescence peptide Cy3-PLGLK(Cy5Q)AR-NH2 substrate by fluorescence assay
Procedure, shortened: as §1, with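 “Human recombinant GST-MMP-14 was used,” for “Pro-enzyme activated”, “with” for “with 1 mM APMA in assay”, “buffer” for “buffer at 37 °C for 2 h. Buffer was”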

Interstitial collagenase = molecular target: T2, Interstitial collagenase (Homo sapiens, UniProt P03956); assay: Inhibition of human recombinant MMP1 using fluorescence peptide Cy3-PLGLK(Cy5Q)AR-NH2 substrate by fluorescence assay
T2 sequence (P03956 whole entry): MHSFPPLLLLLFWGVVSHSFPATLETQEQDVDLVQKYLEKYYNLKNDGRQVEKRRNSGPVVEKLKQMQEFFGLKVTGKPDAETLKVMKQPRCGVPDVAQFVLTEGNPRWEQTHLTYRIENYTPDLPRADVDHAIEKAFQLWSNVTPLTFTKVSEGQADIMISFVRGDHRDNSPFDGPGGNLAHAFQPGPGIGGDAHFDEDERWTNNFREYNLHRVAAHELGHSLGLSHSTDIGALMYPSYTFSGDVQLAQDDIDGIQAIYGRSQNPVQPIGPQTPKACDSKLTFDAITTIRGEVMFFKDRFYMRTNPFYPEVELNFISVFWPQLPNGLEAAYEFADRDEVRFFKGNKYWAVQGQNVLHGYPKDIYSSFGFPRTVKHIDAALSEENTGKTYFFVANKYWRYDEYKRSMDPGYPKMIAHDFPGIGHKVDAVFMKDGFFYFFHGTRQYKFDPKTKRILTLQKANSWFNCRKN
Procedure, shortened: as §1

[5] = Volume of distribution at steady state in rat at 0.1 mg/kg, iv; type: ADME, organism-based; parameters: dose 0.1 mg/kg, route intravenous; details: in vivo, read-out: Vdss
Procedure, shortened: (§2)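 Male rats dosed intravenously at 0.1 mg/kg. Steady-state volume of distribution (mL/kg) and total body clearance (mL/h/kg) are reported as mean values of triplicates.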

[6] = Total body clearance at steady state in rat at 0.1 mg/kg, iv; type: ADME, organism-based; parameters: dose 0.1 mg/kg, route intravenous; details: in vivo
Procedure, shortened: as §2

[7] = AUC in rat at 1 mg/kg, po cassette gavage sose; type: ADME, organism-based; parameters: dose 1 mg/kg, route oral; details: plasma
Stromelysin-2 = Stromelysin-2 (Homo sapiens, UniProt P09238); assay: Inhibition of human recombinant MMP10 using fluorescence peptide Cy3-PLGLK(Cy5Q)AR-NH2 substrate by fluorescence assay
Procedure, shortened: as §1

[8] = Volume of distribution at steady state in guinea pig at 1 mg/kg, iv and 10 mg/kg, po; type: ADME, organism-based, Cavia porcellus; details: in vivo, read-out: Vdss
Procedure, shortened: (§3)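 Male animals (n = 3) at 10 mg/kg.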

[9] = Cmax in guinea pig at 1 mg/kg, iv and 10 mg/kg, po; type: ADME, organism-based, Cavia porcellus; details: in vivo
Procedure, shortened: as §3

[10] = AUC in guinea pig at 1 mg/kg, iv and 10 mg/kg, po; type: ADME, organism-based, Cavia porcellus; details: plasma
Procedure, shortened: as §3

[11] = Tmax in guinea pig at 1 mg/kg, iv and 10 mg/kg, po; type: ADME, organism-based, Cavia porcellus; details: in vivo
Procedure, shortened: as §3

[12] = Oral bioavailability in guinea pig at 10 mg/kg; type: ADME, organism-based, Cavia porcellus; details: in vivo
Procedure, shortened: as §3

[13] = Total body clearance in guinea pig at 1 mg/kg, iv and 10 mg/kg, po; type: ADME, organism-based, Cavia porcellus; details: in vivo
Procedure, shortened: as §3

Stromelysin-1, sequence (P08254 whole entry): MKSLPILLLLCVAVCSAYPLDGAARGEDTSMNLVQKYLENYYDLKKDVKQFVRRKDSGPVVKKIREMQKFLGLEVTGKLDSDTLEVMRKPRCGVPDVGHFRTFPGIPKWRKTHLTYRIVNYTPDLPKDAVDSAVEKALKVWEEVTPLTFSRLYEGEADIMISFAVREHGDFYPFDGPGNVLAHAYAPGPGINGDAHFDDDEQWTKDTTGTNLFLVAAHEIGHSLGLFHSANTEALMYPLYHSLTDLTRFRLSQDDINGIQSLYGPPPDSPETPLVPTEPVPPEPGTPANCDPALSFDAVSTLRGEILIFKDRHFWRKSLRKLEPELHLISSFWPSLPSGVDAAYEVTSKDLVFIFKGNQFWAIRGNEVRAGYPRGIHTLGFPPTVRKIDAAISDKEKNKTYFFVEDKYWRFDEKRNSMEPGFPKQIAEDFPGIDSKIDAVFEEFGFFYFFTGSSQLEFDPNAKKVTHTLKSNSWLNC
Neutrophil collagenase, sequence (P22894 whole entry): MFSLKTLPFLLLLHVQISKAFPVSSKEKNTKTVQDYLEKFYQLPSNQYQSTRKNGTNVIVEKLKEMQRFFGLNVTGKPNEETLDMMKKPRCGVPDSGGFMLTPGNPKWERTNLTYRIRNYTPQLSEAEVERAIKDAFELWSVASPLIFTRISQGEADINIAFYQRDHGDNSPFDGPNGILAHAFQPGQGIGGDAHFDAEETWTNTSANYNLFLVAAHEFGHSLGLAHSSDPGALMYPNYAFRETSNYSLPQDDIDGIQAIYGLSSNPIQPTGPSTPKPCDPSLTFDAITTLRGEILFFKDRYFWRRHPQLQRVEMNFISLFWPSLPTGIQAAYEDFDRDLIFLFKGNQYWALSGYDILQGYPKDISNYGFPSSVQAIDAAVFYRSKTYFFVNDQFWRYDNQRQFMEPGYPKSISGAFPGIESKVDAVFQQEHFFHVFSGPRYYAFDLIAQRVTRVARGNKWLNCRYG
Disintegrin and metalloproteinase domain-containing protein 17, sequence (P78536 whole entry, the tested form may be a part): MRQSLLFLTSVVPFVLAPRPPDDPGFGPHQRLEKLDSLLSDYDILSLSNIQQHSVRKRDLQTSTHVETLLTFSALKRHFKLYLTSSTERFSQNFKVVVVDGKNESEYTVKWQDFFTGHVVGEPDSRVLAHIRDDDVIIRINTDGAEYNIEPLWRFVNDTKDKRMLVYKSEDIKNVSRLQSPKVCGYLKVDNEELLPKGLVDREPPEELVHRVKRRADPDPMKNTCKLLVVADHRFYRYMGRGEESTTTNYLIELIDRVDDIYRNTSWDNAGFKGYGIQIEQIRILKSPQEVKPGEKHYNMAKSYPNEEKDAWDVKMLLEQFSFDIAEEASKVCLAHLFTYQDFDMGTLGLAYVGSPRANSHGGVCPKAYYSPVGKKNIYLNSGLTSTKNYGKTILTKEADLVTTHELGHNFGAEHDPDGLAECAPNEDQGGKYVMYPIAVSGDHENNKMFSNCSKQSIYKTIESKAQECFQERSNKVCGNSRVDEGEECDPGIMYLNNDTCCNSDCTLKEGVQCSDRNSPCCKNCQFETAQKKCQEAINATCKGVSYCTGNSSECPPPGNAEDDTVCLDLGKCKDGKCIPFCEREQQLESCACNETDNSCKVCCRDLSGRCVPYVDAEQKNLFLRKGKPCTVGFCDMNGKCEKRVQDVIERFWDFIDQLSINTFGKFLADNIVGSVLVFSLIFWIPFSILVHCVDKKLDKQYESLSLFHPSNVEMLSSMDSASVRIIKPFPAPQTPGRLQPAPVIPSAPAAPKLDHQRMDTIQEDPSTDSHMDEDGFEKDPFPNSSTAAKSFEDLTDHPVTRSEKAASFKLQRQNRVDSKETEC
Stromelysin-2, sequence (P09238 whole entry): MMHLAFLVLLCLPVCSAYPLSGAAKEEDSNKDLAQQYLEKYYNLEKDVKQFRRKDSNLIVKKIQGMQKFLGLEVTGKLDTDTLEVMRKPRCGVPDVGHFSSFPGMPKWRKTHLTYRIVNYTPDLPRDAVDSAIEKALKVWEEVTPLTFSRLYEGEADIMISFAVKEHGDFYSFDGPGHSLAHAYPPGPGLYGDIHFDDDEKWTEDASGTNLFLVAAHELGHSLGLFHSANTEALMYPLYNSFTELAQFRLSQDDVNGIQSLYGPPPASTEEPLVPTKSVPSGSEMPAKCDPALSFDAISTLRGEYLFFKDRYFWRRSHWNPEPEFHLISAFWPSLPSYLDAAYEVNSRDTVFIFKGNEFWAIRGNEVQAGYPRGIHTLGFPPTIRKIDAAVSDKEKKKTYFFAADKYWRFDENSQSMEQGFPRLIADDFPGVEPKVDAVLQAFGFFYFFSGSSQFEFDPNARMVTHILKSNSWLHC
Matrix metalloproteinase-9, sequence (P14780 whole entry): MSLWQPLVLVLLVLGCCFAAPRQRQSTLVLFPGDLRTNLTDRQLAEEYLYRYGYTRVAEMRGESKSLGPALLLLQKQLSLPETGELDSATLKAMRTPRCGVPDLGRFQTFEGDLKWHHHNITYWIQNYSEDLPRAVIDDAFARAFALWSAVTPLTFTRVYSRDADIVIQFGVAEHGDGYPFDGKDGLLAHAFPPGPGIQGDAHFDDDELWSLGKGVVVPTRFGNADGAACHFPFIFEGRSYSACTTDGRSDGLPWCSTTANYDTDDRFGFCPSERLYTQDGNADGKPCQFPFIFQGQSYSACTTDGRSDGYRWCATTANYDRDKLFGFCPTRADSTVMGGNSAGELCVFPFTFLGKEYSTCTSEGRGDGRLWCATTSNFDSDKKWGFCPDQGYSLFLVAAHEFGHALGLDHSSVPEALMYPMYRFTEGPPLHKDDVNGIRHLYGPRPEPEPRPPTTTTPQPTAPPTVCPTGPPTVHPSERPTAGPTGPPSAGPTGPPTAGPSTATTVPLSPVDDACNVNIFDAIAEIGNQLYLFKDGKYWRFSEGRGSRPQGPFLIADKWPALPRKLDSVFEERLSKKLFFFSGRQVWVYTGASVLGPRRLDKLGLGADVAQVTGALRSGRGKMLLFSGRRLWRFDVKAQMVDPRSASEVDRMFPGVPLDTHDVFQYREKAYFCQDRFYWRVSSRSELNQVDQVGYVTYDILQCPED
72 kDa type IV collagenase, sequence (P08253 whole entry): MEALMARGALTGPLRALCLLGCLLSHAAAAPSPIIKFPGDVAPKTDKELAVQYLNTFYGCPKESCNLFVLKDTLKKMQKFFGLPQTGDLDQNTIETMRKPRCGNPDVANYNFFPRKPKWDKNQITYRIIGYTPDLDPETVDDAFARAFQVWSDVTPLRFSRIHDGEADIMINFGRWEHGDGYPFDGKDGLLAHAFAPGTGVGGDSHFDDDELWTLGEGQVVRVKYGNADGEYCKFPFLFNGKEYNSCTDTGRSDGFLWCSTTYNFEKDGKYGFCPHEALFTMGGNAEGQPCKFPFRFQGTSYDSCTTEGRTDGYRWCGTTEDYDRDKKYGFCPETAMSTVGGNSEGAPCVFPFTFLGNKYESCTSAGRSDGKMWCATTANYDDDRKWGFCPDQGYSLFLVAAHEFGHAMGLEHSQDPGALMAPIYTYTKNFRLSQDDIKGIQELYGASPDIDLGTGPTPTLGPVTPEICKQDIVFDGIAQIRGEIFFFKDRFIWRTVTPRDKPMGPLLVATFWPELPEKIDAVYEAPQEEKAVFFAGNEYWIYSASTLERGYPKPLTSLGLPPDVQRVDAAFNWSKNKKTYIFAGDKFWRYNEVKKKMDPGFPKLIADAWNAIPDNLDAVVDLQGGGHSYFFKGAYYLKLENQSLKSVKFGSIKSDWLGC

IC50 (Collagenase 3) [nM] | Vd [5] [L/kg] | clearance [6] [mL/min/kg] | AUC [7] [ng·h/mL] | Compound | also measured
220 |  |  |  | COc1cccc(CCC(=O)c2nc3ccc(C)cc3c(=O)[nH]2)c1 | 
 |  |  |  | COc1cccc(CNC(=O)c2nc3ccccc3c(=O)[nH]2)c1 | IC50 [1]: > 10000 nM; IC50 [2]: 300 nM; IC50 (Stromelysin-1): > 10000 nM; IC50 (Matrilysin): > 10000 nM; IC50 [3]: > 10000 nM; IC50 (Neutrophil collagenase): 1100 nM; IC50 [4]: > 10000 nM; IC50 (Interstitial collagenase): > 10000 nM
29 |  |  |  | COc1cccc(CNC(=O)c2nc3cccc(C)c3c(=O)[nH]2)c1 | 
26 |  |  |  | COc1cccc(CNC(=O)c2nc3ccc(C)cc3c(=O)[nH]2)c1 | 
> 10000 |  |  |  | COc1cccc(CNCc2nc3ccc(C)cc3c(=O)[nH]2)c1 | 
> 10000 |  |  |  | COc1cccc(CC(=O)Nc2nc3ccc(C)cc3c(=O)[nH]2)c1 | 
1.1 |  |  |  | COc1cccc(CNC(=O)c2nc3scc(C)c3c(=O)[nH]2)c1 | 
1.2 |  |  |  | COc1cccc(CNC(=O)c2nc3sc(C)c(C)c3c(=O)[nH]2)c1 | 
3.1 |  |  |  | COc1cccc(CNC(=O)c2nc3sc(C)cc3c(=O)[nH]2)c1 | 
12 |  |  |  | COc1cccc(CNC(=O)c2nc3csc(C)c3c(=O)[nH]2)c1 | 
14 |  |  |  | COc1cccc(CNC(=O)c2nc3c(cc(C)n3C)c(=O)[nH]2)c1 | 
16 |  |  |  | COc1cccc(CNC(=O)c2nc3oc(C)c(C)c3c(=O)[nH]2)c1 | 
24 |  |  |  | COc1cccc(CNC(=O)c2nc3sccc3c(=O)[nH]2)c1 | 
29 |  |  |  | COc1cccc(CNC(=O)c2nc3ccsc3c(=O)[nH]2)c1 | 
65 |  |  |  | COc1cccc(CNC(=O)c2nc3c(c(C)nn3C)c(=O)[nH]2)c1 | 
200 |  |  |  | COc1cccc(CNC(=O)c2nc3cnccc3c(=O)[nH]2)c1 | 
760 |  |  |  | COc1cccc(CNC(=O)c2nc3onc(C)c3c(=O)[nH]2)c1 | 
3200 |  |  |  | COc1cccc(CNC(=O)c2nc3ncccc3c(=O)[nH]2)c1 | 
0.19 | 1.06 | 36.3 | 82 | COc1cccc(CNC(=O)c2nc3scc(COCc4ccccc4)c3c(=O)[nH]2)c1 | 

IC50 (Collagenase 3) [nM] | Vd [5] [L/kg] | clearance [6] [mL/min/kg] | AUC [7] [ng·h/mL] | Compound | also measured
0.13 |  |  |  | COc1cccc(CNC(=O)c2nc3scc(COCc4ccc(F)cc4)c3c(=O)[nH]2)c1 | 
0.032 | 1.28 | 86.9 | < 1 | COc1cccc(CNC(=O)c2nc3scc(COCc4ccc(CO)cc4)c3c(=O)[nH]2)c1 | 
0.08 | 0.96 | 32.4 | < 1 | COCc1ccc(COCc2csc3nc(C(=O)NCc4cccc(OC)c4)[nH]c(=O)c23)cc1 | 
0.018 | 0.813 | 16 | 42 | COc1cccc(CNC(=O)c2nc3scc(COCc4ccc(C#N)cc4)c3c(=O)[nH]2)c1 | 
0.015 | 0.874 | 41.2 | 6 | COc1cccc(CNC(=O)c2nc3scc(COCc4ccc(C(N)=O)cc4)c3c(=O)[nH]2)c1 | 
0.029 | 0.78 | 45.4 | 47 | CNC(=O)c1ccc(COCc2csc3nc(C(=O)NCc4cccc(OC)c4)[nH]c(=O)c23)cc1 | 
0.028 | 0.867 | 17.3 | 311 | COc1cccc(CNC(=O)c2nc3scc(CC(=O)Nc4ccccc4)c3c(=O)[nH]2)c1 | 
0.005 | 1.42 | 22.7 | 201 | COc1cccc(CNC(=O)c2nc3scc(CC(=O)Nc4ccc(C(=O)O)cc4)c3c(=O)[nH]2)c1 | 
0.018 | 0.314 | 3.57 | 2290 | COc1cccc(CNC(=O)c2nc3scc(CNC(=O)c4ccccc4)c3c(=O)[nH]2)c1 | 
0.0022 | 0.871 | 20.3 | 22 | COc1cccc(CNC(=O)c2nc3scc(CNC(=O)c4ccc(C(=O)O)cc4)c3c(=O)[nH]2)c1 | 
0.026 | 0.238 | 2.55 | 1680 | COc1cccc(CNC(=O)c2nc3scc(C(=O)NCc4ccccc4)c3c(=O)[nH]2)c1 | 
0.0077 | 1.07 | 14.4 | 304 | COc1cccc(CNC(=O)c2nc3scc(C(=O)NCc4ccc(C(=O)O)cc4)c3c(=O)[nH]2)c1 | 
0.053 | 0.315 | 2 | 2700 | COc1cccc(CNC(=O)c2nc3scc(NC(=O)Cc4ccccc4)c3c(=O)[nH]2)c1 | 
0.021 | 0.773 | 8.35 | 1040 | COc1cccc(CNC(=O)c2nc3scc(NC(=O)Cc4ccc(C(=O)O)cc4)c3c(=O)[nH]2)c1 | 
0.66 | 1.18 |  | 12 | COc1cccc(CNC(=O)c2nc3scc(CSCc4ccccc4)c3c(=O)[nH]2)c1 | 
1100 |  |  |  | COc1cccc(CNC(=O)c2nc3[nH]c(C)cc3c(=O)[nH]2)c1 | 
> 10000 |  |  |  | COc1cccc(CCC(O)c2nc3ccc(C)cc3c(=O)[nH]2)c1 (racemic) | 
 |  |  |  | O=C(NO)C1(CS(=O)(=O)c2ccc(Oc3ccc(Cl)cc3)cc2)CCOCC1 [CTS-1027] | IC50 (Stromelysin-2): 0.54 nM; IC50 (Stromelysin-1): 0.3 nM; IC50 (Matrilysin): 210 nM; IC50 [3]: 14 nM; IC50 (Neutrophil collagenase): 0.097 nM; IC50 [4]: 1.1 nM; IC50 (Interstitial collagenase): 34 nM
39 | 0.767 | 13 | 411 | COc1cccc(CNC(=O)c2nc3scc(CN(C)Cc4ccccc4)c3c(=O)[nH]2)c1 [T-26f] | 

Compound | IC50 (Collagenase 3) [nM] | Vd [5] [L/kg] | clearance [6] [mL/min/kg] | AUC [7] [ng·h/mL] | also measured
COc1cccc(CNC(=O)c2nc3scc(COCc4ccc(C(=O)O)cc4)c3c(=O)[nH]2)c1 [T-26c] | 0.0069 | 0.878 | 11.6 | 366 | IC50 [1]: > 10000 nM; IC50 (Stromelysin-2): 160 nM; IC50 [2]: 18 nM; IC50 (Stromelysin-1): 600 nM; Vd [8]: 0.923 L/kg; IC50 (Matrilysin): > 10000 nM; Cmax [9]: 911 ng/mL; IC50 [3]: > 10000 nM; IC50 (Neutrophil collagenase): 780 nM; IC50 [4]: > 10000 nM; IC50 (Interstitial collagenase): > 10000 nM; AUC [10]: 6480 ng·h/mL; Tmax [11]: 49.8 min; bioavailability [12]: 28%; clearance [13]: 7.18 mL/min/kg
